# OX1R antag-1 = OX1R (human) antagonism | OX1R-expressing cells, FRET antagonist read-out | inhibition, % at 6.6 µM | 330,000 compounds, 1.8% hits | AID 485270; in the data active = inhibition mostly above about 38%, no sharp cut-off; inactive = mostly below about 40%;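 also: 0% = agonist challenge alone and 100% = reference antagonist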
# Target sequence (O43613 whole entry, looked up): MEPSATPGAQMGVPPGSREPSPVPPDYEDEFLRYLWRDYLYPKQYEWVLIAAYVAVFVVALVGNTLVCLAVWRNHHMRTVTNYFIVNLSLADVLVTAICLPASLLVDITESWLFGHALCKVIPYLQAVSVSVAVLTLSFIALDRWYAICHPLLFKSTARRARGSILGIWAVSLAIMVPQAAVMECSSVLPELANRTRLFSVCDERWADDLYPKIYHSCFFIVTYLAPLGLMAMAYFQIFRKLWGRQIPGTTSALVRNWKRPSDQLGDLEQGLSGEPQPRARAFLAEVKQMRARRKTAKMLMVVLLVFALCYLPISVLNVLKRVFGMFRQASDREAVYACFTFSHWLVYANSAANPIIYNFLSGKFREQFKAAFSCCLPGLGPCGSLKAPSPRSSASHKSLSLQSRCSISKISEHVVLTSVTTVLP
# TAAR1 ag = agonists of human TAAR1; Q96RJ0; CHO RD-HGA16 TAAR1, Fluo-8 calcium fluorescence; vehicle wells 0%, saturating PEA agonist 100%; activation, % at 3 µM; 360,000 compounds, 0.99% hits;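 active = activation above the mean activation of all test compounds in the run plus 3 SD, cut at about 38% in these data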
#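 test system = CHO RD-HGA16 cells carrying human TAAR1 plus Gα16 | schedule = 17-24 h seeding, 75 min 37 °C dye, 30 min RT | compound dosing = 3 µM single concentration | control set = DMSO and PEA EC100 | replicates = n 1 | signal = Fluo-8 fluorescence, 5 s baseline then 140 s kinetic read | measure = percent activation vs PEA EC100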
# TAAR1 antag = human TAAR1 antagonism | AID 624466 | 360,000 compounds, 1.5% hits | CHO RD-HGA16 TAAR1, Fluo-8 calcium fluorescence, antagonist | inhibition, % at 3 µM | Q96RJ0;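 active = inhibition above a per-plate cutoff, the mean inhibition of test compounds on that plate plus 3 SD, cut at about 49% in these data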;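 also: 0% = DMSO plus EC80 beta-PEA response and 100% = DMSO alone without agonist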
#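 Material: CHO RD-HGA16 cells bearing hTAAR1; compound dosing: one-point dosing, 3 µM nominal final; schedule: dye loading 75 min at 37 °C, then 30 min room temperature; measured by: calcium fluorescence with Fluo-8; control set: vehicle and agonist controls; replication: n of 1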
# GPR7 antag = human neuropeptides B/W receptor 1 antagonism; GPR7-expressing cells, fluorescence antagonist assay; inhibition, % at 4.4 µM; 290,000 compounds, 1.1% hits; in the data active = inhibition above about 16%, passing the limit was not always enough;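 also: cells stimulated with the agonist NPW; 0% = agonist with vehicle and 100% = vehicle without agonist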
# CHO parental Ca = signal in parental CHO cells, OX1R antagonist counter-screen | parental CHO-K1, ATP-induced calcium, Fluo-8 fluorescence | inhibition, % at 5.6 µM | 330,000 compounds, 0.63% hits | AID 463079;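 active = inhibition above that plate's mean sample inhibition plus 3 SD, cut at about 26% in these data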;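 also: 0% = ATP-challenged DMSO wells and 100% = DMSO wells without ATP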
#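 Test system: untransfected parental CHO cell line; also added: ATP stimulus; dosing: 5.6 µM, single dose; signal: calcium-sensitive Fluo-8 fluorescence; measure: percent inhibition of ATP-evoked calcium rise, normalized to controls; benchmarks: low control ATP plus DMSO, high control DMSO only; replication: one well per compound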
# OX1R antag-2 = blocks the human orexin 1 receptor; O43613; inhibition, % at 5 µM; AID 434989; CHO/OX1R cells, Fluo-8 calcium fluorescence, orexin A; 330,000 compounds, 0.43% hits;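 active = inhibition above its plate's threshold, mean inhibition of all tested compounds on the plate plus 3 SD, cut at about 37% in these data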;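 also: 0% = orexin A challenge wells and 100% = SB-334867-A antagonist wells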
# Numbers without * were called inactive; . = no result given. Hits are enriched below; roughly 4.6% of the tested compounds scored in any of these assays.
SMILES,OX1R antag-1,TAAR1 ag,TAAR1 antag,GPR7 antag,CHO parental Ca,OX1R antag-2
O=C(Nc1cccc(-c2cn3ccccc3n2)c1)c1cccs1,71*,2,-3,5,-4,2
CN(C)c1nc(N)nc(CSc2ncc(Cl)cc2Cl)n1,38*,1,11,-10,-23,6
CCOC(=O)N1CCN(C(=O)c2cn(-c3ccc(C)c(C)c3)c(=O)c3ccccc23)CC1,.,17,-2,75*,.,.
CC1(C(=O)O)CCCN1C(=O)c1cccc(C(F)(F)F)c1 (stereo unspecified),.,4,-36,.,.,.
CC(/C=N/NC(=O)c1sc(N)nc1C)=C\c1ccccc1,26,40*,-14,-11,-14,-7
CC(C)C[C@@H]1O[C@H](CCc2ccccc2)CC2=C1C(=O)OC(C)(C)O2,.,-1,-21,.,.,.
C[C@@H]1CN([C@H](C)CO)C(=O)c2cc(C#CC(C)(C)O)cnc2O[C@@H]1CN(C)C(=O)C1CC1,.,0,-10,.,.,.
CCOc1ncccc1C(=O)Nc1cc2c(cc1Br)OCCO2,40*,7,-21,.,-30,22
C=CCN1C(=Nc2cccnc2)SCC1(O)c1ccc(C)cc1 (stereo unspecified),29,.,.,24,37*,19
CC(=O)Oc1ccc(Cn2c(C)c(C(=O)NCCC#N)sc2=O)cc1,.,2,9,.,.,.
COc1ccc(NC(=O)Cn2nnc(-c3ccccc3)c2COc2ccc(C(C)=O)cc2)cn1,.,4,15,.,.,.
COc1ccccc1S(=O)(=O)N(C)C[C@H]1OCc2cnnn2CCCC(=O)N([C@H](C)CO)C[C@H]1C,.,4,-21,.,.,.
Cc1cc(C)cc(-n2cccc2/C=C2/C(=N)N3C(=NC2=O)SN=C3S(C)(=O)=O)c1,51*,0,30,-1,-1,-5
O=C1C2CC=CCC2C(=O)N1c1ccc(N2CCN(c3ccccn3)CC2)c([N+](=O)[O-])c1 (stereo unspecified),42,9,13,2,46*,27
Cc1ccc(-n2nnnc2C(Cl)(Cl)c2nnnn2-c2ccc(C)cc2)cc1,19,33,26,-6,48*,55*
Cc1cccc(/C(N)=N/OC(=O)c2ccc(F)cc2)c1,8,5,-6,-9,-4,-7
S=c1[nH]nc(-c2ccncc2)n1/N=C/C(Cl)=C\c1ccccc1,42*,52*,-13,6,-19,-28
CN1C(=O)c2cccc3c(S(=O)(=O)Nc4ccccn4)ccc1c23,68*,6,-13,7,-14,-25
COc1ccccc1-c1noc(CCC(=O)Nc2cccc(C)c2)n1,24,17,5,4,-31,-10
CCc1nc2ccc(C(=O)N3CCN(C(C)=O)CC3)cn2c1N(C=O)Cc1ccc(OC)cc1,.,0,4,.,.,.
Cc1ccc(OCC(=O)Nc2cccc(C)n2)c(C)c1,12,7,0,-9,-14,-96
COCCNC(=O)c1ccc(-c2ccc(OC)cc2C)c2ccoc12,.,0,-50,.,.,.
COc1ccc(C2O[C@@H](C)[C@@H]3C(=O)N4CCc5c([nH]c6ccccc56)[C@@H]4C[C@@H]3N2C)cc1 (stereo partly specified),.,0,-12,.,.,.
Cc1ccc(C)c(-c2cc(C(=O)NCc3cccs3)c3ccccc3n2)c1,1,4,49*,0,-24,-4
Cc1[nH]c2ccccc2c1CC(=O)Nc1ccc(N(C)c2cccnc2)c(-c2ccc(F)c(F)c2)c1,.,4,-2,.,.,.
SMILES,OX1R antag-1,TAAR1 ag,TAAR1 antag,GPR7 antag,CHO parental Ca,OX1R antag-2
CCCCCCCCCc1conc1C(=O)/C=C/c1ccco1,.,6,-14,.,.,.
CCOC(=O)N1CCN(C(=O)C2CCN(C(=O)c3ccc([N+](=O)[O-])cc3)CC2)CC1,55*,2,-6,-19,-4,-16
CCOC(=O)[C@]12CCC=C1N(Cc1ccc3c(c1)OCO3)C(=O)[C@H](CC(=O)NCc1cccc(C(F)(F)F)c1)C2,.,3,-3,.,.,.
O=C(N/N=C/c1sc(N2CCOCC2)nc1-c1ccccc1)c1ccc(O)cc1,16,2,22,8,-14,-7
CCOC(=O)CC1(O)CSc2nc(N)cc(=O)n21 (stereo unspecified),.,3,-22,.,.,.
CCCCn1c2c(c(=N)c3c1CCC3)CCC2,13,17,3,9,-10,-15
Cc1nc(Cl)c(C(=O)NCc2ccccc2)c(C)c1Cl,15,2,-16,-18,-13,-19
COc1cc(/C=C2\SC(=S)NC2=O)ccc1OS(=O)(=O)c1ccccc1,80*,.,.,-6,11,10
CC(=O)Nc1cc(-c2ccc(CO)cc2)cn2c(-c3ccc(F)c(Cl)c3)cnc12,.,5,54*,.,.,.
Oc1cc(NCCN2CCOCC2)cc2cccnc12,54*,10,8,.,-1,2
Cc1ccc(N(CC(=O)NCc2ccc3c(c2)OCO3)S(=O)(=O)c2c(C)noc2C)cc1,60*,-1,-26,-8,-20,-8
c1ccc(SC23CCCCN(CCC2)C32OCCO2)cc1 (stereo unspecified),.,-1,-24,.,.,.
O=C(CC(=O)N/N=C/c1ccccc1)NCc1ccccc1,17,21,-4,-5,8,9
Cc1ccn2cc(-c3ccc4c(c3)NC(=O)CO4)nc2c1,10,0,-4,17*,1,-13
COC(=O)c1sccc1-c1ccc(C(=O)Nc2cccc(Cl)c2)o1,74*,7,-5,0,14,13
CCN=C1NC(c2cccc(Cl)c2)C(C(=O)OC)=C(C)N1Cc1ccccc1C(F)(F)F (stereo unspecified),.,9,-1,.,.,.
CCc1ccc(-n2cccc2/C=C2/C(=N)N3C(=NC2=O)SN=C3S(C)(=O)=O)cc1,66*,1,57*,1,-3,-1
CCN=C1NC(c2ccccc2)C(C(=O)OC)=C(C)N1Cc1ccc(C(F)(F)F)cc1 (stereo unspecified),.,24,21,.,.,.
COC(=O)C1=C(C)N(Cc2ccccc2C(F)(F)F)C(=NCc2ccc(OC)cc2)NC1c1cccc(Cl)c1 (stereo unspecified),.,11,-2,.,.,.
COc1ccccc1C(=O)Nc1ccc2c3c(cccc13)CC2,61*,6,-4,-15,-19,8

# High-throughput results (PubChem BioAssay)
